Source: ChEMBL document CHEMBL1145848, “Unique high-affinity synthetic mu-opioid receptor agonists with central- and systemic-mediated analgesia” (J Med Chem, 2003)

How the values were obtained:
[1] = molecular target: T1, Delta-type opioid receptor (Mus musculus, UniProt P32300); assay: Opioid receptor delta 1 agonism in mouse vas deferens; assay type: functional, tissue-based
Method in brief: (§1)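 Isolated tissue bioassay: mouse vas deferens for δ, guinea pig ileum for μ. Field stimulation with bipolar rectangular pulses of supramaximal voltage. Inhibition of the electrically evoked twitch measured, and IC50 taken from concentration–response curves. [D-Ala2]deltorphin I (MVD) and dermorphin (GPI) were internal standards. Five to six separate assays.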

Mu-type opioid receptor [2] = molecular target: Mu-type opioid receptor (Cavia porcellus, UniProt P97266); assay: Opioid receptor mu 1 agonism in guinea pig ileum; assay type: functional, tissue-based; method in brief: as §1
Mu-type opioid receptor [3] = molecular target: Mu-type opioid receptor (Rattus norvegicus, UniProt P33535); assay: Binding affinity for Opioid receptor mu 1 using [3H]DAGO in rat brain P2 synaptosomal preparation; assay type: tissue-based
Method in brief: (§2)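 Competition binding at equilibrium, 2 h at room temperature, on rat brain P2 synaptosomes. Nonspecific binding with 2 μM unlabeled peptide. GF/C filtration and scintillation counting. Duplicates, five to eight doses, 3–5 repeats. Ki by Cheng–Prusoff.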

[4] = molecular target: Delta-type opioid receptor (Rattus norvegicus, UniProt P33533); assay: Binding affinity for Opioid receptor delta 1 using [3H]DPDPE in rat brain P2 synaptosomal preparation; assay type: tissue-based; method in brief: as §2
[5] = molecular target: T1, Delta-type opioid receptor; assay: Concentration required to double the agonist concentration to achieve the original response for Opioid receptor delta 1; assay type: functional; details: read-out: pA2 (converted)
Method in brief: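 Antagonism reported as pA2, the negative log of the molar antagonist concentration that doubles the agonist concentration needed for the original response. Measured in the δ bioassay, the electrically stimulated mouse vas deferens twitch preparation. n = 5–6.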

[6] = molecular target: Opioid receptors; mu & delta (Rattus norvegicus) (UniProt P33533+P33535); assay: Receptor selectivity for the delta to mu opioid receptor; assay type: protein assay
Method in brief: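 δ/μ ratio of Ki values from rat brain P2 synaptosome competition binding ([3H]DPDPE for δ, [3H]DAGO for μ; 2 h, room temperature). Ki calculated by Cheng–Prusoff.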

Chain of Mu-type opioid receptor (Cavia porcellus, UniProt P97266) (P97266 whole entry): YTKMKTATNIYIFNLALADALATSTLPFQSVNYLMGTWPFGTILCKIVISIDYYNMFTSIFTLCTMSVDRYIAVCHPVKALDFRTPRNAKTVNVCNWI
Chain of Delta-type opioid receptor (Rattus norvegicus, UniProt P33533) (P33533 whole entry): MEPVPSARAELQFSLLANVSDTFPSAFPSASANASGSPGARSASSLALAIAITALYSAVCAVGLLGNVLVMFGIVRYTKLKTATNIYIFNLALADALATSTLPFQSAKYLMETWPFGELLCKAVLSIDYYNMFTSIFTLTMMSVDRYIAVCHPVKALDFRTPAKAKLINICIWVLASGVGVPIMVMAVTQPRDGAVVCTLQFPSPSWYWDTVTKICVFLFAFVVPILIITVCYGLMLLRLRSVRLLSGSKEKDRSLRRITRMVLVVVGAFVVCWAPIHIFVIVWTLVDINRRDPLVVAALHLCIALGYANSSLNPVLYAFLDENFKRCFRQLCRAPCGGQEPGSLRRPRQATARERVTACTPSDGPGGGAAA
Chain of Opioid receptors; mu & delta (Rattus norvegicus) (P33533 whole entry, looked up): as the sequence (P33533 whole entry) above
Chain of Opioid receptors; mu & delta (Rattus norvegicus) (P33535 whole entry, looked up): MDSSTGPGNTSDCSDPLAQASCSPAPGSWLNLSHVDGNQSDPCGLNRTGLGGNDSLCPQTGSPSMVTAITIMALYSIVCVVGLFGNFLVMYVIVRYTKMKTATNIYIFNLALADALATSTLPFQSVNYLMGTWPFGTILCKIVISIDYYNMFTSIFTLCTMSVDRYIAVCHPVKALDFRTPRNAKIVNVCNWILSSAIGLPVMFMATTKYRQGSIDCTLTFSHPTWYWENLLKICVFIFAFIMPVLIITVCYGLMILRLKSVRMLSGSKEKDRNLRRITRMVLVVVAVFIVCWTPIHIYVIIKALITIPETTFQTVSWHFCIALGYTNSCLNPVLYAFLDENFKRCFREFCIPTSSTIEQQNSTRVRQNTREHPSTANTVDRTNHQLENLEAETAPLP
Chain of Mu-type opioid receptor (Rattus norvegicus, UniProt P33535) (P33535 whole entry): as the sequence (P33535 whole entry, looked up) above
T1 sequence (P32300 whole entry): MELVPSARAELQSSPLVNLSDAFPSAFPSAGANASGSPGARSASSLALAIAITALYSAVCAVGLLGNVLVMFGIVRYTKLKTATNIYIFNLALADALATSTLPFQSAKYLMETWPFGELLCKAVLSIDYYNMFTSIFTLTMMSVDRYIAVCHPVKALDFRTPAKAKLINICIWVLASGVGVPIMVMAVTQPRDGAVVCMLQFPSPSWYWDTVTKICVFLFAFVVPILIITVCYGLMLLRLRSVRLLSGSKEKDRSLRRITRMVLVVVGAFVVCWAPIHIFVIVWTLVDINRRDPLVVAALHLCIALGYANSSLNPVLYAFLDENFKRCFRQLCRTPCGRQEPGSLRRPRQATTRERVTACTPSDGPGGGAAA

Cc1cc(O)cc(C)c1C[C@@H](N)C(=O)NCCCCNC(=O)[C@@H](N)Cc1c(C)cc(O)cc1C
IC50 [1]: > 10000 nM
IC50 (Mu-type opioid receptor [2]): 5.33 nM
Ki (Mu-type opioid receptor [3]): 0.041 nM
Ki [4]: 53.4 nM
Kb [5]: 1580 nM
Ratio [6]: 1300

N[C@H](Cc1ccc(O)cc1)C(=O)NCCCCNC(=O)[C@@H](N)Cc1ccc(O)cc1
Ki (Mu-type opioid receptor [3]): 309 nM
Ki [4]: 6500 nM
Ratio [6]: 21

N[C@H](Cc1ccc(O)cc1)C(=O)NCCNC(=O)[C@@H](N)Cc1ccc(O)cc1
Ki (Mu-type opioid receptor [3]): 648 nM
Ki [4]: 8290 nM
Ratio [6]: 13

N[C@H](Cc1ccccc1)C(=O)NCCCCNC(=O)[C@@H](N)Cc1ccccc1
Ki (Mu-type opioid receptor [3]): 1530 nM
Ki [4]: 46200 nM
Ratio [6]: 30

Cc1cc(O)cc(C)c1C[C@@H](N)C(=O)NCCNC(=O)[C@@H](N)Cc1c(C)cc(O)cc1C
IC50 [1]: > 10000 nM
IC50 (Mu-type opioid receptor [2]): 2840 nM
Ki (Mu-type opioid receptor [3]): 1.43 nM
Ki [4]: 116 nM
Kb [5]: 3160 nM
Ratio [6]: 81

Cc1cc(O)cc(C)c1C[C@@H](N)C(=O)NCCCCCCNC(=O)[C@@H](N)Cc1c(C)cc(O)cc1C
IC50 [1]: > 10000 nM
IC50 (Mu-type opioid receptor [2]): 3.08 nM
Ki (Mu-type opioid receptor [3]): 0.053 nM
Ki [4]: 46.1 nM
Kb [5]: 794 nM
Ratio [6]: 870

N[C@H](Cc1ccc(O)cc1)C(=O)NCCCCCCNC(=O)[C@@H](N)Cc1ccc(O)cc1
Ki (Mu-type opioid receptor [3]): 410 nM
Ki [4]: 21900 nM
Ratio [6]: 53

Cc1cc(O)cc(C)c1C[C@@H](N)C(=O)NCCCCCCCCNC(=O)[C@@H](N)Cc1c(C)cc(O)cc1C
IC50 [1]: > 10000 nM
IC50 (Mu-type opioid receptor [2]): 53.7 nM
Ki (Mu-type opioid receptor [3]): 0.19 nM
Ki [4]: 14.8 nM
Kb [5]: 398 nM
Ratio [6]: 78

Cc1cc(O)cc(C)c1C[C@H](N)C(=O)NCCCCNC(=O)[C@H](N)Cc1ccccc1
IC50 [1]: > 10000 nM
IC50 (Mu-type opioid receptor [2]): 181 nM
Ki (Mu-type opioid receptor [3]): 0.52 nM
Ki [4]: 62 nM
Kb [5]: 3160 nM
Ratio [6]: 119

N[C@H](Cc1ccc(O)cc1)C(=O)NCCCCCCCCNC(=O)[C@@H](N)Cc1ccc(O)cc1
Ki (Mu-type opioid receptor [3]): 399 nM
Ki [4]: 6150 nM

Cc1cc(O)cc(C)c1C[C@H](N)C(=O)NCCCCNC(=O)[C@H](N)Cc1ccc(O)cc1
IC50 [1]: > 10000 nM
IC50 (Mu-type opioid receptor [2]): 255 nM
Ki (Mu-type opioid receptor [3]): 0.38 nM
Ki [4]: 133 nM
Kb [5]: 5010 nM
Ratio [6]: 349
